Assay results pooled from the literature.
Protocols differ between the studies behind these lines.
Target: Calcium/calmodulin-dependent protein kinase type II subunit delta (CAMK2D, Homo sapiens, UniProt Q13557)

| Compound | test | setting | remaining binding [%] |
| --- | --- | --- | --- |
| CCc1ccccc1C(=O)Nc1n[nH]c2c(C)c(F)c(C3C(C#N)=C(C)N(C)C(C)=C3C#N)cc12 | cell-free assay, competition with immobilised ligand | 1 µM | 78 |
| O=C(NCC1CCOCC1)c1n[nH]cc1NC(=O)c1c(F)cccc1F | binding, competition with immobilised ligand | 1 µM | 89 |
| COc1cnc(Nc2cccc(S(N)(=O)=O)c2)nc1N1CCN(c2ccccc2)C(=O)C1 | binding, competition with immobilised ligand | 1 µM | 100 |
| Nc1ncc2c(n1)-c1c([nH]c3ccc(C#CC4CC4)cc13)CCCC2 | binding, competition with immobilised ligand | 1 µM | 95 |
| O=C(c1ccc(Nc2ncc(Cl)c(-c3ccc(Cl)s3)n2)cc1)N1CCC(N2CCCC2)CC1 | binding, competition with immobilised ligand | 1 µM | 75 |
| CN(C)c1nccc(-c2cnc3ncccn23)n1 | binding | 1 µM | 100 |
| Cc1c(C(=O)O)cc(-c2ccc(C3CCNCC3)cc2)c2ccc(-c3ccc(C(F)(F)F)cc3)cc12 | cell-free assay, competition with immobilised ligand | 1 µM | 100 |
| C[C@@H]1CCN(c2nccc(-c3cnn4ncccc34)n2)C1 | binding | 1 µM | 100 |
| O=C(NCCCN1CCOCC1)c1ccc(Nc2nccc(-c3cc4ccccc4s3)n2)cc1 | binding, competition with immobilised ligand | 1 µM | 86 |
| c1cnn2ncc(-c3ccnc(N4CCC45COC5)n3)c2c1 | binding | 1 µM | 83 |
| c1cncc(-c2cccc(Nc3nccc(NC4CCCCC4)n3)c2)c1 | binding, competition with immobilised ligand | 10 µM | 92 |
| CNC(=O)Nc1ccc2c(c1)CC[C@@]21OC(=O)N(CC(=O)N(Cc2ccc(F)cc2)[C@@H](C)C(F)(F)F)C1=O | cell-free assay, competition with immobilised ligand | 1 µM | 91 |
| FC(F)(F)Oc1cccc(-c2cnc3ccc(-c4ccncc4)nn23)c1 | cell-free assay, competition with immobilised ligand | 5 µM | 33 |
| CCS(=O)(=O)c1cc2cc(C[C@](O)(CC(C)(C)c3ccc(F)cc3C(N)=O)C(F)(F)F)[nH]c2cn1 | cell-free assay, competition with immobilised ligand | 1 µM | 100 |
| C[C@@H](c1ccc(-n2cnc3c(N)ncnc32)cc1)N1CCc2nn(C)c(Cc3ccccc3)c2C1=O | binding, competition with immobilised ligand | 0.1 µM | 93 |
| Cn1nc(C(F)(F)F)cc1-c1cnc(N2CCc3cc(S(=O)(=O)Nc4c(F)cc(Cl)cc4F)cc(N4CCCC4=O)c32)nc1 | cell-free assay, competition with immobilised ligand | 1 µM | 99 |
| Cc1cnn2ncc(-c3ccnc(N(C)C)n3)c2c1 | binding | 1 µM | 78 |
| CN(c1ccnc(CNc2nc(Nc3ccc4c(c3)CC(=O)N4)ncc2C(F)(F)F)n1)S(C)(=O)=O | cell-free assay, competition with immobilised ligand | 1 µM | 100 |
| N[C@@H]1CCN(c2nccc(-c3cnn4ncccc34)n2)C1 | binding | 1 µM | 100 |
| COc1ncc2cc3ccccc3nc2c1C#N | cell-free assay, competition with immobilised ligand | 5 µM | 98 |
| CN(CCCC(F)(F)F)c1nccc(-c2cnn3ncccc23)n1 | binding | 1 µM | 100 |
| Cc1cnc(Nc2ccc(C(=O)N3CCC(N4CCCC4)CC3)cc2)nc1-c1cc2ccccc2s1 | binding, competition with immobilised ligand | 1 µM | 73 |
